Columns and labels:
[1] = target: T1, Substance-K receptor (Homo sapiens, UniProt P21452); assay: Displacement of [125I]-NKA substance P binding to human urinary bladder membrane protein (NK2)
T1 sequence (P21452 whole entry): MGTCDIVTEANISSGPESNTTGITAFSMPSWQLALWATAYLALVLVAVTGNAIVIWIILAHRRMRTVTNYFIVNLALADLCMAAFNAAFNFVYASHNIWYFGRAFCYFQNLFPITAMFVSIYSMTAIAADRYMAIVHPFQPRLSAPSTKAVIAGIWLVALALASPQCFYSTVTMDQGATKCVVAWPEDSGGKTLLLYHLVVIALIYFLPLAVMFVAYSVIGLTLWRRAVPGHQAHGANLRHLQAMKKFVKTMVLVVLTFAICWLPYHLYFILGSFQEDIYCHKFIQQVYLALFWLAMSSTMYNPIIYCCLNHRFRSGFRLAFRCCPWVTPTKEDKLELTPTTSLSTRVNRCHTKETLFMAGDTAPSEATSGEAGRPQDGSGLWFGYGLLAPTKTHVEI
Procedure, shortened: (§1)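 Radioligand displacement at NK1 or NK2 sites, with Ki values averaged over two to eight determinations.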

[2] = target: Substance-P receptor (Homo sapiens, UniProt P25103); assay: Displacement of [125I]- substance P binding to human astrocytoma cells (NK1); procedure, shortened: as §1
[3] = organism: Cavia porcellus; assay: substance P induced guinea pig ileum
[4] = Functional antagonism by the ability to inhibit substance P induced 45 [Ca2+] efflux in human astrocytoma cells; assay type: cell-based
Procedure, shortened: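 Human astrocytoma cells stimulated with 3 nM substance P; the antagonist's inhibition of 45Ca2+ efflux was measured. Efflux seen without SP and antagonist was subtracted. Mean ± SEM from at least three experiments.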

Chain of Substance-P receptor (P25103 whole entry): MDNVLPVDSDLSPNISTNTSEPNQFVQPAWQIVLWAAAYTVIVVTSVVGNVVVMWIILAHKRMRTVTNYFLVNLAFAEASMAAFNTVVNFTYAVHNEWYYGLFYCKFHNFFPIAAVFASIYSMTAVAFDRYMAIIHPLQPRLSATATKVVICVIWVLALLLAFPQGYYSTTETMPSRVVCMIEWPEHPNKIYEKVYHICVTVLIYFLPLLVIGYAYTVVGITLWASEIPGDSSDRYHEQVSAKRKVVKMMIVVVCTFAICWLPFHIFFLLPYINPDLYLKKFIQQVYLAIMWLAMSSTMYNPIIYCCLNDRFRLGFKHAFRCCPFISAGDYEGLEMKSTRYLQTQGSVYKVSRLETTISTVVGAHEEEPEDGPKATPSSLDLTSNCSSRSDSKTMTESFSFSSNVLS

Row | Ki [1] [µM] | Ki [2] [µM] | pA2 [3] | IC50 [4] [nM] | SMILES
1 | 3.8 | 8 | 5.23 |  | CC(C)=CCc1cc(C(O)C2NC(=O)CNC(=O)[C@H](C(C)C)NC(=O)CNC(=O)[C@@H]3CCCN3C(=O)[C@@H](Cc3c[nH]c4ccccc34)NC(=O)CNC2=O)ccc1O (stereo partly drawn)
2 | 33 | 18 |  |  | COc1ccc(C(O)C2NC(=O)CNC(=O)[C@H](C(C)C)NC(=O)CNC(=O)[C@@H]3CCCN3C(=O)[C@@H](Cc3c[nH]c4ccccc34)NC(=O)CNC2=O)cc1 (stereo partly drawn)
3 | > 100 | > 100 |  |  | CC(C)[C@@H]1NC(=O)CNC(=O)[C@@H]2CCCN2C(=O)[C@@H](Cc2c[nH]c3ccccc23)NC(=O)CNC(=O)C(C(O)c2ccc(O)cc2)NC(=O)CNC1=O (stereo partly drawn)
4 | 73 | 72 |  |  | COc1ccc(CC2NC(=O)CNC(=O)[C@H](C(C)C)NC(=O)CNC(=O)[C@@H]3CCCN3C(=O)[C@@H](Cc3c[nH]c4ccccc34)NC(=O)CNC2=O)cc1 (stereo partly drawn)
5 | 1.6 | 0.12 |  | 430 | COc1ccc(C(O)C2NC(=O)CNC(=O)[C@H](C(C)C)NC(=O)CNC(=O)[C@@H]3CCCN3C(=O)[C@@H](Cc3c[nH]c4ccccc34)NC(=O)CNC2=O)cc1CC=C(C)C (stereo partly drawn)
6 | 31 | 93 |  |  | CC(C)[C@@H]1NC(=O)CNC(=O)[C@@H]2CCCN2C(=O)C(Cc2c[nH]c3ccccc23)NC(=O)CNC(=O)[C@H](Cc2ccc(OC(C)(C)C)cc2)NC(=O)CNC1=O (single isomer, unassigned)
7 | 27 | 48 |  |  | CC(C)[C@@H]1NC(=O)CNC(=O)[C@@H]2CCCN2C(=O)[C@@H](Cc2c[nH]c3ccccc23)NC(=O)CNC(=O)[C@H](Cc2ccc(OC(C)(C)C)cc2)NC(=O)CNC1=O
8 | > 100 | > 100 |  |  | CC(C)[C@@H]1NC(=O)CNC(=O)[C@@H]2CCCN2C(=O)[C@@H](Cc2c[nH]c3ccccc23)NC(=O)CNC(=O)[C@H](Cc2ccc(O)cc2)NC(=O)CNC1=O
